Experimental data as given in ChEMBL document CHEMBL1649147, “Antistaphylococcal activity of dihydrophthalazine antifolates, a family of novel antibacterial drugs” (2009).
Converted amounts (≈) assume the structure as drawn.

Tests used:
Staphylococcus aureus [1] = assay: Antibacterial activity against methicillin-susceptible, vancomycin-intermediate Staphylococcus aureus 505 by broth macrodilution method; format: functional
[2] = tested on: Staphylococcus epidermidis; assay: Antibacterial activity against methicillin-resistant coagulase-negative Staphylococcus epidermidis 225 by broth macrodilution method; format: functional
[3] = tested on: Staphylococcus epidermidis; assay: Antibacterial activity against methicillin-susceptible coagulase-negative Staphylococcus epidermidis 057 by broth macrodilution method; format: functional
[4] = tested on: Staphylococcus epidermidis; assay: Antibacterial activity against methicillin-resistant coagulase-negative Staphylococcus epidermidis 197 by broth macrodilution method; format: functional
[5] = tested on: coagulase-negative staphylococci; assay: Antibacterial activity against Tmp-susceptible coagulase-negative staphylococci by agar dilution method
Staphylococcus aureus [6] = assay: Antibacterial activity against Staphylococcus aureus 145
[7] = tested on: Staphylococcus epidermidis; assay: Antibacterial activity against coagulase-negative Staphylococcus epidermidis 225 assessed as change in MIC by agar dilution method after serial passages in presence of antibiotic relative to control; format: functional
How it was run: (§1)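 Serial passage under drug. Inoculum was ~1 × 10^6 CFU/ml from overnight MHA growth, in 1 ml MHB at 35°C for 24 h. Drug ranged from 4 log2 steps above to 3 log2 steps below the MIC. […] MIC change is given as log2 steps.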

[8] = tested on: coagulase-negative staphylococci; assay: Antibacterial activity against methicillin-susceptible coagulase-negative staphylococci by agar dilution method
[9] = tested on: Staphylococcus epidermidis; assay: Antibacterial activity against coagulase-negative Staphylococcus epidermidis 345 by agar dilution method; format: functional
How it was run: (§2)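 MICs by agar dilution on Mueller-Hinton agar following CLSI guidelines. S. aureus ATCC 29213 and E. faecalis ATCC 29212 were run as quality controls with each set, and test-strain MICs were kept only if control MICs fell within acceptable ranges.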

[10] = tested on: Staphylococcus epidermidis; assay: Antibacterial activity against coagulase-negative Staphylococcus epidermidis 225 after 36 passages by agar dilution method; format: functional; how it was run: as §1
[11] = tested on: Staphylococcus epidermidis; assay: Antibacterial activity against coagulase-negative Staphylococcus epidermidis 051 after 50 passages by agar dilution method; format: functional; how it was run: as §1
[12] = tested on: Staphylococcus epidermidis; assay: Antibacterial activity against methicillin-resistant coagulase-negative Staphylococcus epidermidis 197 after 50 passages by agar dilution method; format: functional
How it was run: (§3)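 Daily serial passage for up to 50 days at 35°C for 24 h in 1 ml MHB. Each transfer used 10 µl from the tube nearest the MIC (1–2 dilutions below) with the same turbidity as the drug-free control. MICs were measured by agar dilution, with changes given as log2 steps.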

[13] = tested on: Staphylococcus epidermidis; assay: Antibacterial activity against coagulase-negative Staphylococcus epidermidis 057 after 23 passages by agar dilution method; format: functional; how it was run: as §1
[14] = tested on: Staphylococcus epidermidis; assay: Antibacterial activity against coagulase-negative Staphylococcus epidermidis 345 assessed as change in MIC by agar dilution method after serial passages in the absence of antibiotic relative to control; format: functional
How it was run: (§4)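 After drug-selective serial passage, selected clones were passaged 10 times in antibiotic-free MHB. MICs were then redetermined, and the change is expressed as log2 dilution steps.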

Staphylococcus aureus [15] = assay: Antibacterial activity against methicillin-resistant and vancomycin-resistant Staphylococcus aureus VRS1 by agar dilution method; format: functional
How it was run: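 Agar dilution on Mueller-Hinton agar per CLSI guidelines. S. aureus ATCC 29213 and E. faecalis ATCC 29212 were run with each set, and test MICs were accepted only when the control strains fell within acceptable ranges.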

[16] = tested on: Staphylococcus epidermidis; assay: Antibacterial activity against coagulase-negative Staphylococcus epidermidis 057 assessed as change in MIC by agar dilution method after serial passages in the absence of antibiotic relative to control; format: functional; how it was run: as §4
[17] = tested on: Staphylococcus epidermidis; assay: Antibacterial activity against methicillin-resistant, Linezolid non-susceptible coagulase-negative Staphylococcus epidermidis 345 by agar dilution method; format: functional
[18] = tested on: Staphylococcus epidermidis; assay: Antibacterial activity against methicillin-resistant, Linezolid non-susceptible coagulase-negative Staphylococcus epidermidis 345 after 50 passages by agar dilution method; format: functional; how it was run: as §3
Staphylococcus aureus [19] = assay: Antibacterial activity against methicillin-resistant and vancomycin-resistant Staphylococcus aureus VRS1 after 25 passages by agar dilution method; format: functional
How it was run: (§5)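 Daily serial passage for up to 50 days at 35°C for 24 h in 1 ml MHB. […] Each transfer used 10 µl from the tube nearest the MIC (1–2 dilutions below) with the same turbidity as the drug-free control. […] MICs were measured by agar dilution, with changes given as log2 steps.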

Staphylococcus aureus [20] = assay: Antibacterial activity against methicillin-resistant Staphylococcus aureus ATCC 43300 by broth macrodilution method; format: functional; settings: ATCC43300
[21] = tested on: coagulase-negative staphylococci; assay: Antibacterial activity against methicillin-resistant coagulase-negative staphylococci by agar dilution method
[22] = tested on: Staphylococcus epidermidis; assay: Antibacterial activity against methicillin-resistant, vancomycin-intermediate coagulase-negative Staphylococcus epidermidis 225 after 36 passages by agar dilution method; format: functional; how it was run: as §5
Staphylococcus aureus [23] = assay: Antibacterial activity against vancomycin-resistant Staphylococcus aureus VRS1 after 25 passages by agar dilution method; format: functional; how it was run: as §5
[24] = tested on: Staphylococcus epidermidis; assay: Antibacterial activity against methicillin-susceptible coagulase-negative Staphylococcus epidermidis 051 after 50 passages by agar dilution method; format: functional; how it was run: as §3
[25] = tested on: Staphylococcus epidermidis; assay: Antibacterial activity against coagulase-negative Staphylococcus epidermidis 225 assessed as change in MIC by agar dilution method after serial passages in the absence of antibiotic relative to control; format: functional; how it was run: as §4
[26] = tested on: Staphylococcus epidermidis; assay: Antibacterial activity against coagulase-negative Staphylococcus epidermidis 225 by agar dilution method; format: functional; how it was run: as §2
Staphylococcus aureus [27] = assay: Antibacterial activity against Staphylococcus aureus 505 assessed as change in MIC by agar dilution method after serial passages in presence of antibiotic relative to control; format: functional; how it was run: as §1
[28] = tested on: Staphylococcus epidermidis; assay: Antibacterial activity against coagulase-negative Staphylococcus epidermidis 345 after 50 passages by agar dilution method; format: functional; how it was run: as §1
Staphylococcus aureus [29] = assay: Antibacterial activity against vancomycin-resistant Staphylococcus aureus VRS1 after 15 passages by agar dilution method; format: functional; how it was run: as §5
[30] = tested on: Staphylococcus epidermidis; assay: Antibacterial activity against methicillin-susceptible coagulase-negative Staphylococcus epidermidis 057 after 50 passages by agar dilution method; format: functional; how it was run: as §3
Staphylococcus aureus [31] = assay: Antibacterial activity against methicillin-resistant Staphylococcus aureus 145 after 37 passages by agar dilution method; format: functional; how it was run: as §1
Staphylococcus aureus [32] = assay: Antibacterial activity against methicillin-resistant and vancomycin-resistant Staphylococcus aureus VRS1 after 15 passages by agar dilution method; format: functional; how it was run: as §5
[33] = tested on: Staphylococcus epidermidis; assay: Antibacterial activity against methicillin-resistant, vancomycin-intermediate coagulase-negative Staphylococcus epidermidis 225 after 50 passages by agar dilution method; format: functional; how it was run: as §5
[34] = tested on: Staphylococcus epidermidis; assay: Antibacterial activity against coagulase-negative Staphylococcus epidermidis 225 after 50 passages by agar dilution method; format: functional; how it was run: as §1

Row | Structure (SMILES) | MIC (Staphylococcus aureus [1]) | MIC [2] | MIC [3] | MIC [4] | MIC50 [5] | MIC90 [5] | MIC (Staphylococcus aureus [6]) | fold change (FC) [7] | MIC90 [8] | MIC [9] | MIC [11] | MIC [12] | fold change (FC) [14] | MIC (Staphylococcus aureus [15]) | fold change (FC) [16] | MIC [17] | MIC [18] | MIC (Staphylococcus aureus [20]) | MIC50 [21] | MIC90 [21] | further results
1 | COc1cc(Cc2cnc(N)nc2N)cc(/C=C/C(=O)N2N=Cc3ccccc3C2c2cnc(N3CCOCC3)nc2)c1OC (stereo unspecified) | 0.03 µg/mL (≈ 0.0494 µM) | 0.25 µg/mL (≈ 0.411 µM) | 4 µg/mL (≈ 6.58 µM) | 0.06 µg/mL (≈ 0.0987 µM) | 0.03 µg/mL (≈ 0.0494 µM) | 0.06 µg/mL (≈ 0.0987 µM) | 0.25 µg/mL (≈ 0.411 µM) | 10 | 0.06 µg/mL (≈ 0.0987 µM) | 0.06 µg/mL (≈ 0.0987 µM) | 64 µg/mL (≈ 105 µM) | 1 µg/mL (≈ 1.65 µM) | -1 | 1 µg/mL (≈ 1.65 µM) | -1 | 0.06 µg/mL (≈ 0.0987 µM) | 4 µg/mL (≈ 6.58 µM) | 0.03 µg/mL (≈ 0.0494 µM) | 0.06 µg/mL (≈ 0.0987 µM) | 0.5 µg/mL (≈ 0.823 µM) | MIC [10]: > 128 µg/mL; MIC [13]: > 128 µg/mL; MIC (Staphylococcus aureus [19]): > 128 µg/mL; MIC [22]: > 128 µg/mL; MIC (Staphylococcus aureus [23]): > 128 µg/mL; MIC [24]: 64 µg/mL (≈ 105 µM); fold change (FC) [25]: -7; MIC [26]: 0.25 µg/mL (≈ 0.411 µM); fold change (FC) (Staphylococcus aureus [27]): 6; MIC [28]: 4 µg/mL (≈ 6.58 µM)
2 | COc1ncc(C2c3ccccc3C=NN2C(=O)/C=C/c2cc(Cc3cnc(N)nc3N)cc(OC)c2OC)cn1 (stereo unspecified) | 0.016 µg/mL (≈ 0.029 µM) | 0.25 µg/mL (≈ 0.452 µM) | 8 µg/mL (≈ 14.5 µM) | 0.008 µg/mL (≈ 0.0145 µM) | 0.016 µg/mL (≈ 0.029 µM) | 0.03 µg/mL (≈ 0.0543 µM) | 0.5 µg/mL (≈ 0.905 µM) | 9 | 0.06 µg/mL (≈ 0.109 µM) | 0.125 µg/mL (≈ 0.226 µM) | 64 µg/mL (≈ 116 µM) | 1 µg/mL (≈ 1.81 µM) | -3 | 0.5 µg/mL (≈ 0.905 µM) | 0 | 0.125 µg/mL (≈ 0.226 µM) | 16 µg/mL (≈ 29 µM) | 0.03 µg/mL (≈ 0.0543 µM) | 0.06 µg/mL (≈ 0.109 µM) | 0.5 µg/mL (≈ 0.905 µM) | MIC (Staphylococcus aureus [29]): > 128 µg/mL; MIC [30]: 128 µg/mL (≈ 232 µM); MIC (Staphylococcus aureus [31]): > 128 µg/mL; MIC (Staphylococcus aureus [32]): > 128 µg/mL; MIC [33]: 128 µg/mL (≈ 232 µM); MIC [34]: 128 µg/mL (≈ 232 µM); MIC [24]: 64 µg/mL (≈ 116 µM); fold change (FC) [25]: -4; MIC [26]: 0.25 µg/mL (≈ 0.452 µM); fold change (FC) (Staphylococcus aureus [27]): 6; MIC [28]: 16 µg/mL (≈ 29 µM)
